Laboratory results reported in ChEMBL document CHEMBL1129275, “Synthesis and in vitro and in vivo characteristics of an iodinated analogue of the beta-adrenoceptor antagonist carazolol” (J Med Chem, 1996).

Legend:
Oryctolagus cuniculus [1] = test: Cerebral biodistribution pattern of [123I]- ligand was evaluated in hypothalamus of anesthetized rabbit after Intravenous injection of 50 uCi after 5 min; assay type: ADME, organism-based; details: in vivo
Procedure, shortened: (§1)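 Male New Zealand white rabbits (2.5–3.5 kg), anesthetized with xylazine 5 mg/kg plus ketamine 30 mg/kg im, given 50 µCi radioligand (specific activity >5000 Ci/mmol) iv via ear vein. Euthanized at set times by pentobarbital 200 mg/kg im, n = 3/time point. Organs removed and weighed, gamma-counted, decay/weight corrected; expressed as % ID x kg body weight/g tissue, mean ± SEM.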

Oryctolagus cuniculus [2] = test: Cerebral biodistribution pattern of [123I]- ligand was evaluated in hypothalamus of anesthetized rabbit after Intravenous injection of 50 uCi after 6 hr; assay type: ADME, organism-based; details: in vivo; procedure, shortened: as §1
Oryctolagus cuniculus [3] = test: Biodistribution pattern of [123I]- ligand was evaluated in intestine of anesthetized rabbit after Intravenous injection of 50 uCi after 1 hr; assay type: ADME, organism-based; details: in vivo
Procedure, shortened: (§2)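 Male New Zealand white rabbits, 2.5–3.5 kg, anesthetized with 5 mg/kg xylazine plus 30 mg/kg ketamine im. Each received 50 uCi radioligand (specific activity > 5000 Ci/mmol) iv via ear vein. Animals were killed with 200 mg/kg pentobarbital im at the set time. Blood was drawn by intracardiac puncture and organs weighed. Gamma counting was decay-corrected, expressed as %ID x kg body weight/g tissue, mean ± SEM, n = 3/time point.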

Oryctolagus cuniculus [4] = test: Biodistribution pattern of [123I]- ligand was evaluated in intestine of anesthetized rabbit after Intravenous injection of 50 uCi after 2 hr; assay type: ADME, organism-based; details: in vivo; procedure, shortened: as §2
Oryctolagus cuniculus [5] = test: Biodistribution pattern of [123I]- ligand was evaluated in left atrial muscle of anesthetized rabbit after Intravenous injection of 50 uCi after 1 hr; assay type: ADME, organism-based, Muscle tissue; details: in vivo; procedure, shortened: as §2
Oryctolagus cuniculus [6] = test: Biodistribution pattern of [123I]- ligand was evaluated in left atrial muscle of anesthetized rabbit after Intravenous injection of 50 uCi after 4 hr; assay type: ADME, organism-based, Muscle tissue; details: in vivo; procedure, shortened: as §2
Oryctolagus cuniculus [7] = test: Biodistribution pattern of [123I]- ligand was evaluated in left atrial muscle of anesthetized rabbit after Intravenous injection of 50 uCi after 5 min; assay type: ADME, organism-based, Muscle tissue; details: in vivo; procedure, shortened: as §2
Oryctolagus cuniculus [8] = test: Biodistribution pattern of [123I]- ligand was evaluated in right atrial muscle of anesthetized rabbit after Intravenous injection of 50 uCi after 2 hr; assay type: ADME, organism-based, Muscle tissue; details: in vivo; procedure, shortened: as §1
Oryctolagus cuniculus [9] = test: Biodistribution pattern of [123I]- ligand was evaluated in right ventricular muscle of anesthetized rabbit after Intravenous injection of 50 uCi after 24 hr; assay type: ADME, organism-based, Muscle tissue; details: in vivo; procedure, shortened: as §1
Oryctolagus cuniculus [10] = test: Cerebral biodistribution pattern of [123I]- ligand was evaluated in thalamus of anesthetized rabbit after Intravenous injection of 50 uCi after 4 hr; assay type: ADME, organism-based; details: in vivo; procedure, shortened: as §1
Oryctolagus cuniculus [11] = test: Cerebral biodistribution pattern of [123I]- ligand was evaluated in thalamus of anesthetized rabbit after Intravenous injection of 50 uCi after 6 hr; assay type: ADME, organism-based; details: in vivo
Procedure, shortened: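 Male New Zealand white rabbits (2.5–3.5 kg) anesthetized with xylazine 5 mg/kg plus ketamine 30 mg/kg im; 50 uCi radioligand (specific activity > 5000 Ci/mmol) given iv via ear vein. Euthanized by pentobarbital 200 mg/kg im at set times up to 24 h (n = 3/time point). Brain regions weighed and gamma-counted, decay-corrected, expressed as % ID x kg body weight/g tissue, mean ± SEM.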

Oryctolagus cuniculus [12] = test: Biodistribution pattern of [123I]- ligand was evaluated in lung of anesthetized rabbit after Intravenous injection of 50 uCi after 6 hr; assay type: ADME, organism-based; details: in vivo; procedure, shortened: as §2
Oryctolagus cuniculus [13] = test: Biodistribution pattern of [123I]- ligand was evaluated in muscle of anesthetized rabbit after Intravenous injection of 50 uCi after 24 hr; assay type: ADME, organism-based, Muscle tissue; details: in vivo; procedure, shortened: as §2
Oryctolagus cuniculus [14] = test: Biodistribution pattern of [123I]- ligand was evaluated in blood of anesthetized rabbit after Intravenous injection of 50 uCi after 2 hr; assay type: ADME, organism-based; details: in vivo; procedure, shortened: as §2
Oryctolagus cuniculus [15] = test: Biodistribution pattern of [123I]- ligand was evaluated in blood of anesthetized rabbit after Intravenous injection of 50 uCi after 4 hr; assay type: ADME, organism-based; details: in vivo; procedure, shortened: as §2
Oryctolagus cuniculus [16] = test: Biodistribution pattern of [123I]- ligand was evaluated in blood of anesthetized rabbit after Intravenous injection of 50 uCi after 5 min; assay type: ADME, organism-based; details: in vivo; procedure, shortened: as §2
Oryctolagus cuniculus [17] = test: Biodistribution pattern of [123I]- ligand was evaluated in fat of anesthetized rabbit after Intravenous injection of 50 uCi after 4 hr; assay type: ADME, organism-based, Adipose tissue; details: in vivo; procedure, shortened: as §2
Oryctolagus cuniculus [18] = test: Biodistribution pattern of [123I]- ligand was evaluated in fat of anesthetized rabbit after Intravenous injection of 50 uCi after 1 hr; assay type: ADME, organism-based, Adipose tissue; details: in vivo; procedure, shortened: as §2
Oryctolagus cuniculus [19] = test: Biodistribution pattern of [123I]- ligand was evaluated in fat of anesthetized rabbit after Intravenous injection of 50 uCi after 24 hr; assay type: ADME, organism-based, Adipose tissue; details: in vivo; procedure, shortened: as §2
Oryctolagus cuniculus [20] = test: Biodistribution pattern of [123I]- ligand was evaluated in fat of anesthetized rabbit after Intravenous injection of 50 uCi after 2 hr; assay type: ADME, organism-based, Adipose tissue; details: in vivo; procedure, shortened: as §2
Oryctolagus cuniculus [21] = test: Biodistribution pattern of [123I]- ligand was evaluated in spleen of anesthetized rabbit after Intravenous injection of 50 uCi after 2 hr; assay type: ADME, organism-based; details: in vivo; procedure, shortened: as §1
Oryctolagus cuniculus [22] = test: Biodistribution pattern of [123I]- ligand was evaluated in spleen of anesthetized rabbit after Intravenous injection of 50 uCi after 30 min; assay type: ADME, organism-based; details: in vivo, 0.5 h; procedure, shortened: as §1
Oryctolagus cuniculus [23] = test: Biodistribution pattern of [123I]- ligand was evaluated in spleen of anesthetized rabbit after Intravenous injection of 50 uCi after 4 hr; assay type: ADME, organism-based; details: in vivo; procedure, shortened: as §1
Oryctolagus cuniculus [24] = test: Biodistribution pattern of [123I]- ligand was evaluated in liver of anesthetized rabbit after Intravenous injection of 50 uCi after 5 min; assay type: ADME, organism-based; details: in vivo; procedure, shortened: as §2

CC(C)(/C=C/I)NC[C@H](O)COc1cccc2[nH]c3ccccc3c12
ID x kg of body weight/g of tissue (Oryctolagus cuniculus [1]): 0.25%
ID x kg of body weight/g of tissue (Oryctolagus cuniculus [2]): 0.03%
ID x kg of body weight/g of tissue (Oryctolagus cuniculus [3]): 0.1%
ID x kg of body weight/g of tissue (Oryctolagus cuniculus [4]): 0.13%
ID x kg of body weight/g of tissue (Oryctolagus cuniculus [5]): 0.16%
ID x kg of body weight/g of tissue (Oryctolagus cuniculus [6]): 0.11%
ID x kg of body weight/g of tissue (Oryctolagus cuniculus [7]): 0.36%
ID x kg of body weight/g of tissue (Oryctolagus cuniculus [8]): 0.13%
ID x kg of body weight/g of tissue (Oryctolagus cuniculus [9]): 0.02%
ID x kg of body weight/g of tissue (Oryctolagus cuniculus [10]): 0.03%
ID x kg of body weight/g of tissue (Oryctolagus cuniculus [11]): 0.03%
ID x kg of body weight/g of tissue (Oryctolagus cuniculus [12]): 0.71%
ID x kg of body weight/g of tissue (Oryctolagus cuniculus [13]): 0.05%
ID x kg of body weight/g of tissue (Oryctolagus cuniculus [14]): 0.01%
ID x kg of body weight/g of tissue (Oryctolagus cuniculus [15]): 0.01%
ID x kg of body weight/g of tissue (Oryctolagus cuniculus [16]): 0.03%
ID x kg of body weight/g of tissue (Oryctolagus cuniculus [17]): 0.02%
ID x kg of body weight/g of tissue (Oryctolagus cuniculus [18]): 0.06%
ID x kg of body weight/g of tissue (Oryctolagus cuniculus [19]): 0.01%
ID x kg of body weight/g of tissue (Oryctolagus cuniculus [20]): 0.04%
ID x kg of body weight/g of tissue (Oryctolagus cuniculus [21]): 0.22%
ID x kg of body weight/g of tissue (Oryctolagus cuniculus [22]): 0.41%
ID x kg of body weight/g of tissue (Oryctolagus cuniculus [23]): 0.1%
ID x kg of body weight/g of tissue (Oryctolagus cuniculus [24]): 0.14%
